Test results published in ChEMBL document CHEMBL2176949 (J Med Chem, 2012).

Experiments:
[1] = biological target: T1, Neuronal acetylcholine receptor; alpha4/beta2 (Homo sapiens, UniProt P17787+P43681); assay: Agonist activity at human alpha4beta2 nAChR high sensitivity form expressed in human SH-EP1 cells assessed as increase in calcium flux by FLIPR; format: functional, cell-based
[2] = biological target: T2, Neuronal acetylcholine receptor; alpha3/beta4 (Homo sapiens, UniProt P30926+P32297); assay: Agonist activity at human alpha3beta4 nAChR expressed in human SH-SY5Y cells assessed as increase in calcium flux by FLIPR relative to 10 uM nicotine; format: functional, cell-based
[3] = biological target: T1, Neuronal acetylcholine receptor; alpha4/beta2; assay: Agonist activity at human alpha4beta2 nAChR low sensitivity form expressed in human SH-EP1 cells assessed as increase in calcium flux by FLIPR; format: functional, cell-based
[4] = biological target: T1, Neuronal acetylcholine receptor; alpha4/beta2; assay: Agonist activity at human alpha4beta2 nAChR high sensitivity form expressed in human SH-EP1 cells assessed as increase in calcium flux by FLIPR relative to 10 uM nicotine; format: functional, cell-based
[5] = biological target: T1, Neuronal acetylcholine receptor; alpha4/beta2; assay: Agonist activity at human alpha4beta2 nAChR low sensitivity form expressed in human SH-EP1 cells assessed as increase in calcium flux by FLIPR relative to 10 uM nicotine; format: functional, cell-based
[6] = biological target: Neuronal acetylcholine receptor subunit alpha-7 (Homo sapiens, UniProt P36544); assay: Displacement of [3H]epibatidine from human alpha7 nAChR expressed in human HEK/RIC3 cells; format: cell-based
In short: (§1)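 Binding to membranes from the cell lines: homogenised in PBS pH 7.4, spun at 40000g for 20 min at 4 °C, then incubated 2 h on ice in PBS with competitor (0.001 nM to 100 μM) and radioligand. Filters washed in ice-cold PBS and counted by scintillation. IC50 from nonlinear regression; Ki by Cheng-Prusoff. Minimum of three assays, ± SEM.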

[7] = biological target: T1, Neuronal acetylcholine receptor; alpha4/beta2; assay: Displacement of [3H]nicotine from human alpha4beta2 nAChR expressed in human SH-EP1 cells; format: cell-based; in short: as §1
[8] = biological target: T2, Neuronal acetylcholine receptor; alpha3/beta4; assay: Displacement of [3H]epibatidine from human alpha3beta4 nAChR expressed in human SH-SY5Y cells; format: cell-based; in short: as §1
[9] = biological target: T2, Neuronal acetylcholine receptor; alpha3/beta4; assay: Agonist activity at human alpha3beta4 nAChR expressed in human SH-SY5Y cells assessed as increase in calcium flux by FLIPR; format: functional, cell-based

T1 sequence (P17787 whole entry): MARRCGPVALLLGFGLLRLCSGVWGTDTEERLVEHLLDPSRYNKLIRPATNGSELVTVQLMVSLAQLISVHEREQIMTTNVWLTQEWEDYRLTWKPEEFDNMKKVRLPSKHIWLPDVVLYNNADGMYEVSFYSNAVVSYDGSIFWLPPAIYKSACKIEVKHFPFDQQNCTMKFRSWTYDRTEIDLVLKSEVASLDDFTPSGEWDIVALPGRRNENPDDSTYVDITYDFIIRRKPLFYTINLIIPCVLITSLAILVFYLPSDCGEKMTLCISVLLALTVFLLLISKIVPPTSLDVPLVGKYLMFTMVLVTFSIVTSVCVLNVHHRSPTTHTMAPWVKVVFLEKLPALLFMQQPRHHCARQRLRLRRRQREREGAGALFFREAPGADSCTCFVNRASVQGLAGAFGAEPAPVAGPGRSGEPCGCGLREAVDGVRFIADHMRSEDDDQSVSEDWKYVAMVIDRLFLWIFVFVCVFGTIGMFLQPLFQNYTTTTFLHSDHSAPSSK
T1 sequence (P43681 whole entry): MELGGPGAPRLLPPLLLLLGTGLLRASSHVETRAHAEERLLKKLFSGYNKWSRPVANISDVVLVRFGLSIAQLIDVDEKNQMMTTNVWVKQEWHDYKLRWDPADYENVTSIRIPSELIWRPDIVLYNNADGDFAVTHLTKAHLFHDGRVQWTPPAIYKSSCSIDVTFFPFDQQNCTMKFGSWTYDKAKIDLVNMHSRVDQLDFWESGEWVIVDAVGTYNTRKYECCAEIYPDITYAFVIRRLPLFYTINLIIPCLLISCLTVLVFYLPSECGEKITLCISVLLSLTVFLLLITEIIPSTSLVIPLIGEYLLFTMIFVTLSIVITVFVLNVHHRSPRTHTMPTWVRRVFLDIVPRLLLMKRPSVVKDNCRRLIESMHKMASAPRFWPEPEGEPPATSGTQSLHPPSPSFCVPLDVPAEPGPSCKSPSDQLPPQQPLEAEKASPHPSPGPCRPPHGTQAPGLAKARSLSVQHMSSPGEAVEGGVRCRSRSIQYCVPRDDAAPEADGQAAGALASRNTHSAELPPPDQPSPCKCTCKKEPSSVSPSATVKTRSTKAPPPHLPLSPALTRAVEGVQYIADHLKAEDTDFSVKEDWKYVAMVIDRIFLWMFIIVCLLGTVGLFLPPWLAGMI
T2 sequence (P30926 whole entry): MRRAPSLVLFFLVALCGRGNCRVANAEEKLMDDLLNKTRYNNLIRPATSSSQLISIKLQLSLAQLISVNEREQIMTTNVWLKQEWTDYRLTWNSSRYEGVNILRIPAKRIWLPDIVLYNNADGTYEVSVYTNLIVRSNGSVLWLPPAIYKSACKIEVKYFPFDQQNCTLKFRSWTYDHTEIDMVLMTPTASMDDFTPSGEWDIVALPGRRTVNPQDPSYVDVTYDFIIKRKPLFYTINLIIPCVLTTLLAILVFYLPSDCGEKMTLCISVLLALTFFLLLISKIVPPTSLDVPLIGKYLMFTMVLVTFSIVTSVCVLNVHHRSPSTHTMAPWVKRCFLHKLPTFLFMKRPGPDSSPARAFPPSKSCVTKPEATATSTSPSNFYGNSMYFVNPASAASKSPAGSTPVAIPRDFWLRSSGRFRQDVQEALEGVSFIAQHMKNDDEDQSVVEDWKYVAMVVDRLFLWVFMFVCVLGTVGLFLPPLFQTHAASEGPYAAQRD
T2 sequence (P32297 whole entry): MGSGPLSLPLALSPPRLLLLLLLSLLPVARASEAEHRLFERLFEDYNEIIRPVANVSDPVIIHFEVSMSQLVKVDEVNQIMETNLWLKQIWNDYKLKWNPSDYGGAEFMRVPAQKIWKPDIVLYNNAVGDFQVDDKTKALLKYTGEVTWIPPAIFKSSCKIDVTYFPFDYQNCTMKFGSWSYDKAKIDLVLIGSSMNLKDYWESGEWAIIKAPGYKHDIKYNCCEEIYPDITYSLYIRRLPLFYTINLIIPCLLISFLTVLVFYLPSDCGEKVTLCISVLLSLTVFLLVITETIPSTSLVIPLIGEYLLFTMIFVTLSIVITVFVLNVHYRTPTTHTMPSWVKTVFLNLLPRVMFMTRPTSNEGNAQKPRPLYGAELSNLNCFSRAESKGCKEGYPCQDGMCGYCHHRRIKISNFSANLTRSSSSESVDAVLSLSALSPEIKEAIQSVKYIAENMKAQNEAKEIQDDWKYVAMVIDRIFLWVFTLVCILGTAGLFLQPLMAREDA
Neuronal acetylcholine receptor subunit alpha-7, sequence (P36544 whole entry): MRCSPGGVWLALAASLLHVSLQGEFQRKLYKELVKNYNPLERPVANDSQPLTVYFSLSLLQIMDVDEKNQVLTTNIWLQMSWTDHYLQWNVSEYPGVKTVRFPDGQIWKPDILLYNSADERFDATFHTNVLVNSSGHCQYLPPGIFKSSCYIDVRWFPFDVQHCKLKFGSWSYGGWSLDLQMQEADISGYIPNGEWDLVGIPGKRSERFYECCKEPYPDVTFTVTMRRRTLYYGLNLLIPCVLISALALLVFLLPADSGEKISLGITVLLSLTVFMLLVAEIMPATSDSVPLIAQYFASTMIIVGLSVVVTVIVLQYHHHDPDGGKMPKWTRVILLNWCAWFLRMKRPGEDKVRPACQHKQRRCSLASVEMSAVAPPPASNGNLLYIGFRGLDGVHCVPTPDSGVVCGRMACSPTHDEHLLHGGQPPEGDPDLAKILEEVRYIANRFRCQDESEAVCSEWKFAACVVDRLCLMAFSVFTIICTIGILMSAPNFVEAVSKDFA

Row | SMILES | EC50 [1] [µM] | %max [2] [%] | EC50 [3] [µM] | %max [4] [%] | %max [5] [%] | Ki [6] [µM] | Ki [7] [µM] | Ki [8] [µM] | EC50 [9] [µM]
1 | Fc1cncc(C2=C[C@H]3CNC[C@@H](C2)C3)c1 | 0.029 | 140 | 0.05 | 100 | 119 | 0.0033 | 0.0002 | 0.0083 | 0.155
2 | CN1CC2C=C(c3cncc(Cl)c3)CC(C2)C1 (stereo not given) |  |  |  |  |  | 8.01 | 0.0096 | 1.83 | 
3 | COc1ccc(C2=CC3CNCC(C2)C3)cn1 (stereo not given) |  |  |  |  |  | 1.85 | 0.0004 | 0.328 | 
4 | CN1CC2C=C(c3cnccc3Cl)CC(C2)C1 (stereo not given) |  |  |  |  |  | 1.42 | 1.16 | 7.23 | 
5 | C1=C(c2cnccn2)CC2CNCC1C2 (stereo not given) |  |  |  |  |  | 0.281 | 0.0011 | 0.828 | 
6 | N#Cc1cncc(C2=C[C@@H]3CNC[C@H](C2)C3)c1 | 0.107 | 144 | 0.343 | 92 | 89 | 0.079 | 0.0003 | 0.017 | 0.447
7 | C1=C(c2ccc3nccnc3c2)CC2CNCC1C2 (stereo not given) |  |  |  |  |  | > 10 | 0.085 | 5.74 | 
8 | C1=C(c2cccnc2)CC2CNCC1C2 (racemic) |  |  |  |  |  | 0.004 | 0.0002 | 0.012 | 
9 | COc1cc(C2=CC3CC(C2)CN(C)C3)cnc1Cl (stereo not given) |  |  |  |  |  | 7.57 | 0.0044 | 1.43 | 
10 | Clc1ccc(C2=CC3CNCC(C2)C3)cn1 (stereo not given) | 0.054 | 141 | 0.035 | 98 | 152 | 0.039 | 0.0004 | 0.0062 | 0.016
11 | Clc1cccc(Oc2cncc(C3=CC4CNCC(C3)C4)c2)c1 (stereo not given) |  |  |  |  |  | 0.013 | 0.001 | 0.022 | 
12 | Fc1cncc(C2=CC3CNCC(C2)C3)c1 (stereo not given) |  |  |  |  |  | 0.0036 | 0.0003 | 0.039 | 
13 | CN1CC2C=C(c3ccc(Cl)nc3)CC(C2)C1 (stereo not given) |  |  |  |  |  | 6.53 | 0.022 | 0.986 | 
14 | Cc1ccc(C2=CC3CNCC(C2)C3)cn1 (stereo not given) | 0.075 | 149 | 0.079 | 107 | 112 | 0.08 | 0.0003 | 0.025 | 0.093
15 | C1=C(c2cncnc2)CC2CNCC1C2 (stereo not given) | 0.24 | 147 | 0.162 | 116 | 145 | 0.019 | 0.0002 | 0.058 | 0.198
16 | COc1cc(C2=CC3CNCC(C2)C3)cnc1Cl (stereo not given) |  |  |  |  |  | 0.111 | 0.0004 | 0.007 | 
17 | COc1ccccc1Oc1cncc(C2=CC3CNCC(C2)C3)c1 (stereo not given) |  |  |  |  |  | 0.03 | 0.001 | 0.056 | 
18 | CN1CC2C=C(c3cncc(Oc4ccccc4)c3)CC(C2)C1 (stereo not given) | 0.183 | 103 | > 10 | 42 | 9.5 | 0.017 | 0.0013 | 0.0082 | 0.1
19 | CN1CC2C=C(c3cncc(OCc4ccccc4)c3)CC(C2)C1 (stereo not given) |  |  |  |  |  | 4.54 | 0.0017 | 0.711 | 
20 | C1=C(c2ccc(-c3ccccc3)nc2)CC2CNCC1C2 (stereo not given) | > 10 | 17 | 9.66 | 19 | 18 | 0.59 | 0.105 | 0.507 | 10.9
21 | Fc1ccc(C2=CC3CNCC(C2)C3)cn1 (stereo not given) | 0.085 | 140 | 0.085 | 104 | 136 | 0.02 | 0.0004 | 0.028 | 0.099
22 | COc1ccc(Oc2cncc(C3=CC4CNCC(C3)C4)c2)cc1 (stereo not given) |  |  |  |  |  | 0.023 | 0.0014 | 0.027 | 
23 | Clc1ccccc1Oc1cncc(C2=CC3CNCC(C2)C3)c1 (stereo not given) |  |  |  |  |  | 0.039 | 0.0009 | 0.026 | 

Row | SMILES | EC50 [1] [µM] | %max [2] [%] | EC50 [3] [µM] | %max [4] [%] | %max [5] [%] | Ki [6] [µM] | Ki [7] [µM] | Ki [8] [µM] | EC50 [9] [µM]
24 | c1cncc(N2CC3CNCC(C3)C2)c1 |  |  |  |  |  | 0.0016 | 0.0001 | 0.0066 | 
25 | N#Cc1ccncc1C1=CC2CNCC(C1)C2 (stereo not given) | 3.25 | 130 | > 10 | 55 | 27 | 0.33 | 0.0028 | 0.103 | 0.166
26 | COc1cncc(C2=CC3CC(C2)CN(C)C3)c1 (stereo not given) | 2.66 | 27 | 5.13 | 19 | 15 | 0.605 | 0.0006 | 0.596 | 3.64
27 | COc1cccc(Oc2cncc(C3=CC4CNCC(C3)C4)c2)c1 (stereo not given) |  |  |  |  |  | 0.013 | 0.0009 | 0.015 | 
28 | Fc1cncc(C2=C[C@@H]3CNC[C@H](C2)C3)c1 | 0.034 | 153 | 0.036 | 112 | 120 | 0.0016 | 0.0002 | 0.0054 | 0.111
29 | Fc1ccc(Oc2cncc(C3=CC4CNCC(C3)C4)c2)cc1 (stereo not given) |  |  |  |  |  | 0.0072 | 0.0006 | 0.031 | 
30 | CNCC/C=C/c1cccnc1 [RIVANICLINE] |  |  |  |  |  | 8 | 0.026 | 5.4 | 
31 | CN1CC2C=C(c3cncc(F)c3)CC(C2)C1 (stereo not given) |  |  |  |  |  | 1.01 | 0.013 | 1.64 | 
32 | Clc1ccc(C2=CC3CNCC(C2)C3)nn1 (stereo not given) | 0.08 | 135 | 0.595 | 118 | 160 | 0.077 | 0.0004 | 0.073 | 0.149
33 | CN1CC2C=C(c3ccc(F)nc3)CC(C2)C1 (stereo not given) | > 10 | 25 | > 10 | 22 | 9.4 | 1.3 | 0.018 | 1.3 | > 10
34 | N#Cc1cncc(C2=C[C@H]3CNC[C@@H](C2)C3)c1 | 0.256 | 136 | 4.19 | 95 | 88 | 0.073 | 0.0003 | 0.015 | 0.355
35 | FC(F)(F)c1cncc(C2=CC3CNCC(C2)C3)c1 (stereo not given) |  |  |  |  |  | 0.641 | 0.0007 | 0.079 | 
36 | Clc1ccncc1C1=CC2CNCC(C1)C2 (stereo not given) | 2 | 105 | > 10 | 46 | 12.8 | 0.033 | 0.003 | 0.128 | 0.377
37 | COc1cncc(C2=CC3CNCC(C2)C3)c1 (stereo not given) | 0.049 | 145 | 0.053 | 72 | 100 | 0.0046 | 0.0003 | 0.0143 | 0.105
38 | Clc1ccc(Oc2cncc(C3=CC4CNCC(C3)C4)c2)cc1 (stereo not given) |  |  |  |  |  | 0.023 | 0.0019 | 0.04 | 
39 | N#Cc1cncc(C2=CC3CNCC(C2)C3)c1 (stereo not given) |  |  |  |  |  | 0.16 | 0.0006 | 0.047 | 
40 | C1=C(c2cncc(-c3ccccc3)c2)CC2CNCC1C2 (stereo not given) | 0.085 | 61 | > 10 | 33 | 5.3 | 3.22 | 0.0008 | 0.017 | 0.181
41 | CN1CC2C=C(c3cncc(C#N)c3)CC(C2)C1 (stereo not given) |  |  |  |  |  | > 10 | 0.024 | 4.5 | 
42 | CN1CC2C=C(c3cnccc3C#N)CC(C2)C1 (stereo not given) |  |  |  |  |  | 4.85 | 3.42 |  | 
43 | C1=C(c2ccncc2)CC2CNCC1C2 (stereo not given) |  |  |  |  |  | > 10 | 0.056 | 0.459 | 
44 | C1=C(c2cncc(OCc3ccccc3)c2)CC2CNCC1C2 (stereo not given) |  |  |  |  |  | 0.0439 | 0.0007 | 0.044 | 
45 | COc1ccc(C2=CC3CC(C2)CN(C)C3)cn1 (stereo not given) | 3.46 | 61 | > 10 | 91 | 20 | > 10 | 0.797 | > 10 | 1.89
46 | Clc1cncc(C2=CC3CNCC(C2)C3)c1 (stereo not given) |  |  |  |  |  | 0.015 | 0.0004 | 0.04 | 
